Bioassay records (PubChem BioAssay)
Hits are enriched below; roughly 3.2% of the tested compounds scored in any of these assays.
Pemphigus Ab inh – blocks pemphigus antibody binding to human desmoglein-3 | DSG3-coupled beads, scFv-anti-DSG3-GFP binding, flow cytometry; hits give low values | 310,000 compounds, 0.48% hits | binding (percent of control), % at 10 µM | P32926;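 active means binding more than 3 SD below its plate's average and above zero; inconclusive means below that plate limit but binding exactly zero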;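 further: hits lower antibody fragment binding to DSG3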
Apaf-1 inh – human Apaf-1 inhibition. reconstituted apoptosome caspase-3 activity, DEVD-Rh110 fluorescence. AID 489030. inhibition, % at 20 µM. 330,000 compounds, 0.71% hits; active means inhibition of at least 40% at 20 µM;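 further: plate controls were DMSO wells for no effect and DEVD-CHO caspase inhibitor wells for full effect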
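System – cell-free apoptosome with Apaf-1, procaspase-3 and caspase-9 · Buffer or medium – pH 7.5 Hepes buffer with CHAPS, BSA, DTT · Also added – cytochrome c with DEVD-Rh110 · Times – 30 min compound preincubation, 50 min activation, room temperature · Technique – Rh110 fluorescence intensity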
MEKK2 mut-MEK5 – signal of MEK5 binding to mutant human MEKK2 PB1 domain. bead flow cytometry, Alexa488-MEK5 binding to MEKK2 mutant. percent response, % at 10 µM. 290,000 compounds, 0.35% hits; in the data active means percent response above about 24%, passing the limit was not always enough
UBC13 polyUb – human UBC13 polyubiquitination inhibition | AID 485273 | inhibition, % at 20 µM | P61088 | 330,000 compounds, 0.47% hits | UBC13 polyubiquitin chain formation, TR-FRET; in the data active means inhibition above about 45%, passing the limit was not always enough; inconclusive means no clear call, values can overlap the other calls
MEKK2wt PB1 HTS – raises or lowers MEK5 binding to wildtype human MEKK2 PB1 domain | Q9Y2U5 | bead flow cytometry, Alexa488-MEK5 binding to MEKK2 WT; actives lie on both sides | binding response (% of control), % at 10 µM | 290,000 compounds, 1.1% hits | AID 1531; in the data active means binding response below about 67% or above about 130%; inconclusive means no clear call, values can overlap the other calls; inactive means in between
MEKK3 PB1 HTS – modulators (inhibitors or enhancers) of MEK5 binding to human MEKK3 PB1 domain; Q99759; bead-based flow cytometry, Alexa488-MEK5 binding to MEKK3; actives lie on both sides; 0 = blocked by unlabeled MEK5, 100 = vehicle; binding response (% of control), % at 10 µM; 290,000 compounds, 1.4% hits; AID 1529;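 active means binding response more than 3 SD above or below the average of its plate-row segment, actives on both sides; inconclusive means wells at one plate position flagged as instrument error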;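 further: Alexa488 bead fluorescence after subtracting the streptavidin-only scavenger bead signal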
Casp3 counter – counter-screen for UBC13 inhibitors: human caspase-3 inhibition; shares compounds with UBC13 polyUb; Recombinant caspase-3, Caspase-Glo 3/7 luminescence, 60 min; inhibition, % at 20 µM; 1,400 compounds, 4% hits; AID 488856;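 active means mean inhibition across replicates above about 26%, limit read from the data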;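 further: plate controls were DMSO with caspase-3 for no effect and DMSO wells lacking enzyme for full effect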
UBC13 conf – confirmation of human UBC13 polyubiquitin inhibitors. shares compounds with UBC13 polyUb. 1,400 compounds, 68% hits. inhibition, % at 10 µM. AID 488859. UBC13 polyubiquitination, TR-FRET, biochemical; in the data active means inhibition above about 45%; inconclusive means no clear call, values can overlap the other calls
* marks the source's active call; other numbers are inactive results; ? = inconclusive; / = not tested or not shown.

SMILES	Pemphigus Ab inh	Apaf-1 inh	MEKK2 mut-MEK5	UBC13 polyUb	MEKK2wt PB1 HTS	MEKK3 PB1 HTS	Casp3 counter	UBC13 conf
COc1ccc(-c2sc3ccc(OC)cc3c2C#Cc2cncn2C)cc1	107	16	/	48*	/	/	-2	40
O=C(CCl)Nc1cn(-c2ccccc2)nc1-c1ccc(F)cc1	114	11	-1	-6	98	99	/	/
CCOC(=O)c1cc(-c2ccc(OC)cc2)nc2c1c(C)nn2CCC#N	91	18	-11	53*	100	100	0	?
Cc1nc(N)sc1C(=O)OCC(C)C	96	-5	-1	56*	97	103	-5	42
COc1ccc(CCNCc2ccccc2N2CCCC2)cc1	?	6	13	9	119	110	/	/
Cc1ccc(S(=O)(=O)NNC(=O)C(=O)NNc2ccccn2)cc1	108	-6	6	69*	103	101	-1	81*
CC(=O)c1ccc2c(c1)C1C=CCC1C(C(=O)O)N2 (stereo unspecified)	/	33	-14	-25	81	93	/	/
O=C(NCC1CCCCC1)C1(CC2CC(c3ccc(Cl)cc3)=NO2)CCNCC1 (stereo unspecified)	107	14	-2	46*	127	104	3	47*
C[C@@H]1CCCCCCCCC(=O)OCCN[C@H](C)CCCCCCCCC(=O)OCCN[C@H](C)CCCCCCCCC(=O)OCCN1	105	68*	/	63*	/	/	-3	51*
C#CCOCCOCCOCCNc1nc(N2CCN(C(=O)[C@H](CCCN=C(N)N)n3cc(C(N)[C@@H](C)CC)nn3)CC2)nc(N2CCN(C(=O)[C@H](CC(N)=O)n3cc([C@@H](N)CC(N)=O)nn3)CC2)n1 (stereo partly specified)	106	33	/	64*	/	/	2	51*
CCCCN(CC)CCNC(=O)c1cc2c(=O)n(C)c3ccccc3c2s1	91	5	0	70*	109	104	-4	80*
C#CCOCCOCCOCCNc1nc(N2CCN(C(=O)[C@H](CCCCN)n3cc(CN)nn3)CC2)nc(N2CCN(C(=O)[C@H](CCCN=C(N)N)n3cc(C(N)[C@H](C)CC)nn3)CC2)n1 (stereo partly specified)	104	35	/	92*	/	/	2	103*
COc1ccc(C2=COc3ccccc3C(=O)N2)cc1	113	-9	-6	4	89	98	/	/
COCCNC(=S)N=Nc1c(O)[nH]c2ccc([N+](=O)[O-])cc12	93	-5	-12	89*	93	94	1	96*
COc1ccc(NC(=S)NNC(=O)c2nnn(-c3ccccc3)c2C)cc1	99	3	-2	59*	97	97	-2	82*
O=C(Cn1c(=O)n(-c2cccc(C(F)(F)F)c2)c(=O)c2sccc21)NCC1CCCO1 (stereo unspecified)	116	0	12	6	105	105	/	/
CSCCC(NC(=O)c1ccccc1Br)C(=O)NNC(=O)c1csc(N2CCOCC2)n1 (stereo unspecified)	93	1	/	50*	/	/	-1	52*
COCCn1c(SCC(N)=O)nc2c(c1=O)SC(C)C2 (stereo unspecified)	98	5	7	49*	101	100	-4	-4
NC(=O)CCn1c(C(=O)c2cc(Cl)c(N)c(Cl)c2)c2ccccc2[n+]1[O-]	98	5	-2	62*	103	102	0	65*
CCOc1ccc(NC(=O)NNC(=O)c2ccc3ccccc3c2O)cc1	99	13	6	49*	111	105	-2	16
Cc1nn(CC(=O)NCCCN2CCC(Cc3ccccc3)CC2)c(=O)c2cc(-c3ccccc3)nn12	106	16	48*	93*	161*	108	2	112*
CC1CC2=C(NC(=S)NC2c2cccc(F)c2)/C(=C/c2cccc(F)c2)C1 (stereo unspecified)	84	/	-7	/	92	107	/	/
O=C1CC(c2ccc(F)cc2)C(n2cncn2)C(O)=C1C1NCCc2ccccc21 (stereo unspecified)	101	-6	-3	54*	99	106	-1	9
CC(=O)c1ccc(N2Cc3ccccc3/C2=N\C(=O)Nc2ccc(Cl)cc2)cc1	87	10	-1	-2	96	98	/	/
CSc1ccc(/C=C(/NC(=O)c2ccccc2)C(=O)NCCN2CCOCC2)cc1	/	-8	10	-1	106	103	/	/
SMILES	Pemphigus Ab inh	Apaf-1 inh	MEKK2 mut-MEK5	UBC13 polyUb	MEKK2wt PB1 HTS	MEKK3 PB1 HTS	Casp3 counter	UBC13 conf
CCn1c(SCC(=O)Nc2oc(C)c3c(C)n[nH]c(=O)c23)nc2sc(C)c(C)c2c1=O	102	31	/	64*	/	/	-2	18
COc1cccc(-n2sc3c(c2=S)-c2cc(OC)ccc2NC3(C)C)c1	99	-9	5	6	111	107	/	/
NC(=S)N=Nc1c(O)n(Cc2ccc(F)cc2)c2ccccc12	96	5	13	73*	97	100	-1	75*
O=C(CCC(=O)N1CCOc2ccc(Cl)cc21)NCCCN1CCC(Cc2ccccc2)CC1	108	36	11	92*	128	103	-4	92*
COc1cc(/C=N/NC(=O)c2cccc(S(=O)(=O)N3CCCC3)c2)cc(OC)c1O	97	8	/	-10	/	/	/	/
CCOC(=O)c1c(C)[nH]c(C2=NNC(=NC3CC3)SC2)c1C	97	3	-3	77*	105	107	73*	101*
CCOC(=O)C1(Cc2ccccc2C)CCCN(C(=O)c2ccc(OC)o2)C1 (stereo unspecified)	102	10	-2	-1	99	99	/	/
C[C@H]1CN([C@@H](C)CO)C(=O)c2cc(C3=CCCC3)cnc2O[C@@H]1CN(C)C(=O)c1ccncc1	100	/	/	/	/	/	/	/
CCOC(=O)c1c(C(C)(C)C)oc2ccc(O)cc12	103	16	4	55*	98	99	-5	54*
O=[N+]([O-])c1ccc2c(c1)nc(CO)n2Cc1ccccc1	99	-6	0	-10	102	102	/	/
Cc1ccccc1C(=O)Nc1cc(S(=O)(=O)N2CCCCC2)ccc1N1CCN(C)CC1	96	0	-1	18	107	97	/	/
Cc1ncc(CO)c(/C=N/NC(=S)Nc2ccc(Cl)c(Cl)c2)c1O	101	-16	-1	51*	103	101	-2	28
O=C(CCc1ccccc1)NNC(=O)COc1ccc(Br)cc1	?	-6	1	-1	101	100	/	/
C#CCOCCOCCOCCNc1nc(N2CCN(C(=O)C([C@@H](C)O)n3cc([C@@H](N)CCCCN)nn3)CC2)nc(N2CCN(C(=O)C([C@@H](C)O)n3cc([C@@H](N)CCCCN)nn3)CC2)n1 (stereo partly specified)	100	29	/	80*	/	/	0	61*
